Assay outcomes as filed in PubChem.
RBBP9 inh = human RBBP9 inhibitors, primary screen, biochemical, fluorescence polarization, FP-Rh probe, HTS. Serine hydrolase RBBP9 (Homo sapiens), O75884. inhibition, % at 7.94 µM. 220,000 tested, 0.2% active. recombinant RBBP9;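 active means inhibition above the campaign mean of all tested compounds plus 3 SD, cut at about 14% in these data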;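 further: plate controls were DMSO wells with RBBP9 for no effect and wells lacking RBBP9 protein for full effect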
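Measured by: FP readout at 525/598 nm; material: recombinant human RBBP9; also added: Serine-hydrolase probe FP-Rh, 375 nM pre-mixing; medium: Tris buffer pH 8.0, NaCl, Pluronic; replication: one well per compound; doses: one concentration, 7.94 µM nominal, 0.794% DMSO; timing: preincubation 30 min plus labeling 45 min at 25 °C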
SIAE primary = human SIAE inhibitors, primary screen, biochemical, fluorescence polarization, FP-Rh probe, 1536-well HTS. SIAE FP-Rh probe binding. AID 1053197, 2014. inhibition, % at 9.66 µM. 370,000 tested, 0.69% active. Sialate O-acetylesterase (Homo sapiens), Q9HAT2;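 active means inhibition above a cutoff: mean of compounds within the control limits plus 3 SD of those, cut at about 17% in these data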;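 further: 0% = plate median of compound wells and 100% = probe without SIAE protein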
Target sequence (Q9HAT2 whole entry, looked up): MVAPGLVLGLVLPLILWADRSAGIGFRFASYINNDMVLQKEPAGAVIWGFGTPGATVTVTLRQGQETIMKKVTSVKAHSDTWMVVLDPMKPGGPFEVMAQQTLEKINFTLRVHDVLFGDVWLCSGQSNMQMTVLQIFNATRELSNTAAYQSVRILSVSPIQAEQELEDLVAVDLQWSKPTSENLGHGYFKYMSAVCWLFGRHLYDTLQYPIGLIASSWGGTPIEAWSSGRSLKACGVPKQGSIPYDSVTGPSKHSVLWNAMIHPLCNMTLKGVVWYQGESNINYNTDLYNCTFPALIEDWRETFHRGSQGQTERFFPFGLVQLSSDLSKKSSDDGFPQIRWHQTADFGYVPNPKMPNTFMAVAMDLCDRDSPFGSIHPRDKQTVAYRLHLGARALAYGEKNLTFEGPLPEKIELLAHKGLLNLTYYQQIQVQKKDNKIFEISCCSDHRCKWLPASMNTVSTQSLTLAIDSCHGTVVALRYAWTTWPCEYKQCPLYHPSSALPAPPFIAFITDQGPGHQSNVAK
GSTO1 counter = inhibitors of recombinant GSTO1, primary screen, counter-screen for RBBP9 inhibitor project, biochemical, fluorescence polarization | Glutathione S-transferase omega-1 (Homo sapiens), P78417 | 300,000 tested, 1.1% active | inhibition, % at 5.96 µM | AID 1974, 2009 | activity-based probe fluorescence polarization;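 active means inhibition above the campaign mean inhibition plus 3 SD, cut at about 35% in these data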;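 further: 0% = GSTO1-1 with DMSO and 100% = wells lacking GSTO1-1 enzyme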
PAD4 FP inh = human PAD4 inhibitors, primary screen, biochemical, fluorescence polarization, 1536-well format; Protein-arginine deiminase type-4 (Homo sapiens), Q9UM07; recombinant PAD4, RCA probe fluorescence polarization; inhibition, % at 6.36 µM; 330,000 tested, 0.41% active; AID 485272, 2010;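 active means percent inhibition above a cutoff equal to the mean of all tested compounds plus 3 SD, cut at about 15% in these data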;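 further: 0% = PAD4 with RCA probe and DMSO and 100% = probe without PAD4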
PRMT1 FP inh = PRMT1 methyltransferase inhibitors, primary screen, biochemical, fluorescence polarization. Protein arginine N-methyltransferase 1 (Homo sapiens), Q99873. recombinant PRMT1, activity-based probe fluorescence polarization. inhibition, % at 2.79 µM. 370,000 tested, 1.3% active;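 active means inhibition above about 21% made by adding two undisclosed values, limit read from the data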
GSTO1 confirm = GSTO1 inhibitor hit confirmation, counter-screen for RBBP9 inhibitor project, biochemical, fluorescence polarization, triplicate. 2,400 tested, 54% active. recombinant GSTO1, probe fluorescence polarization. inhibition, % at 5.96 µM. AID 2176, 2009. shares compounds with GSTO1 counter;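 active means inhibition above the primary screen's cutoff, its mean inhibition plus 3 SD, cut at about 35% in these data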;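 further: loss of polarization as inhibitors block binding of rhodamine sulfonate ester activity probe; 0% = GSTO1 with DMSO and 100% = wells lacking GSTO1 enzyme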
GSTO1 recomb ABPP = inhibitors of purified human GSTO1, late-stage follow-up, biochemical, gel ABPP, SE-Rh probe, percent inhibition | shares compounds with GSTO1 counter | recombinant GSTO1, gel ABPP SE-Rh probe fluorescence | inhibition, % at 1 µM | 130 tested, 30% active;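 active means inhibition of the enzyme GSTO1 above about 75%, limit read from the data; inactive means inhibition below that limit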
Numbers without * were called inactive. Sampled rows, rich in hits. Any-hit rate of the full collection: about 2.7%.

For CCn1ccnc1CN1CCN(CC=C(C)C)C(CCO)C1 (centres undefined) the results were RBBP9 inh 5, SIAE primary 0, GSTO1 counter 8, PAD4 FP inh -3 and PRMT1 FP inh 0.
Screening COc1cc(OC)c([N+](=O)[O-])cc1/C=N/NC(=O)c1ccncc1 returned RBBP9 inh 4, SIAE primary -1, GSTO1 counter 49*, PAD4 FP inh -8, PRMT1 FP inh 8 and GSTO1 confirm 18.
For CCOC(=O)C1CCCN(C2=C(NS(=O)(=O)c3ccc(Br)cc3)C(=O)c3ccccc3C2=O)C1 (centres undefined) the results were SIAE primary 13, GSTO1 counter 43*, PAD4 FP inh -10, PRMT1 FP inh 14 and GSTO1 confirm 11.
`COc1cccc(/C=N/NC(=O)NC2CCCCC2)c1O` gave RBBP9 inh 0, SIAE primary 5, GSTO1 counter 38*, PAD4 FP inh -3, PRMT1 FP inh -1 and GSTO1 confirm 6.
Screening O=S(=O)(O)c1cc(O)c2c(O)c(N=Nc3cc(Cl)ccc3O)c(S(=O)(=O)O)cc2c1 returned GSTO1 counter 62*, PAD4 FP inh 4 and GSTO1 confirm 73*.
`Cc1ccc(COC(=O)c2cc([N+](=O)[O-])ccc2N2CCOCC2)cc1` gave SIAE primary -2, GSTO1 counter 2, PAD4 FP inh 0 and PRMT1 FP inh 5.
For COc1ccc(CN=Cc2[nH]c3ccc(Br)c(Cl)c3c2O)cc1 the results were RBBP9 inh -4, SIAE primary -3, GSTO1 counter 52*, PAD4 FP inh -20, PRMT1 FP inh 4 and GSTO1 confirm 2.
For COc1ccccc1/C=C1\SC(=O)N(CCC(=O)NNC(=O)c2ccccc2Cl)C1=O the results were RBBP9 inh -2, SIAE primary -13, GSTO1 counter 51*, PAD4 FP inh 0, PRMT1 FP inh -1 and GSTO1 confirm 4.
CC(C)(C)NC(=O)CN1CCN(C(=O)CCl)CC1 was read as RBBP9 inh -8, SIAE primary 1, GSTO1 counter 82*, PAD4 FP inh -2, PRMT1 FP inh 2, GSTO1 confirm 96* and GSTO1 recomb ABPP 33.
`S=c1[nH]c(-c2ccccc2)cn1/N=C/c1ccc(Br)cc1` gave RBBP9 inh -9, SIAE primary -5, GSTO1 counter -5, PAD4 FP inh -1 and PRMT1 FP inh 1.
For CCOC(=O)c1sc(=S)n(CC)c1N the results were RBBP9 inh -3, SIAE primary 4, GSTO1 counter 3, PAD4 FP inh 1 and PRMT1 FP inh 0.
For Cc1ccc(S(=O)(=O)N(C)C[C@@H]2OCc3ccccc3-c3c(n(C)c4ccccc34)C(=O)N([C@H](C)CO)C[C@@H]2C)cc1 the results were SIAE primary -6 and PRMT1 FP inh 7.
`COc1ccc(NC(=O)CCc2c(C)nc3nc(CNC(=O)c4cccc(F)c4)nn3c2C)cc1OC` gave SIAE primary 2, GSTO1 counter 0, PAD4 FP inh -2 and PRMT1 FP inh 0.
COc1ccc2[nH]c(=O)c(CN(Cc3cccs3)C(=S)Nc3cccc(C)c3)cc2c1 was read as RBBP9 inh 5, SIAE primary -32, GSTO1 counter -8, PAD4 FP inh 2 and PRMT1 FP inh 0.
Screening Cc1ccc(NCCCn2cnc3c(OCc4ccccc4)ncnc32)cc1C returned SIAE primary 7 and PRMT1 FP inh -1.
Cc1ccc(C)c(NC(=S)c2ccc3ccccc3n2)c1 was read as RBBP9 inh -2, SIAE primary 3, GSTO1 counter 6, PAD4 FP inh 0 and PRMT1 FP inh 1.
Cc1cc2c(NC(=O)CC(C)(C)CC(=O)O)cccc2nn1 was read as RBBP9 inh -7, SIAE primary 6, GSTO1 counter 42*, PAD4 FP inh -1, PRMT1 FP inh -3 and GSTO1 confirm 7.
O=C(Nc1ccc(Br)cc1)OCCN1CCCC12CCC(c1ccccc1)CC2 (centres undefined) was read as SIAE primary -4 and PRMT1 FP inh -3.
Screening O=C(Nc1ccc(Cl)cc1)Nc1cnccn1 returned RBBP9 inh -11, SIAE primary -7, GSTO1 counter 5, PAD4 FP inh 3 and PRMT1 FP inh 1.
`CCN(CC)C(=O)Cn1cc(S(=O)(=O)CC(=O)N2CCCCCC2)c2ccccc21` gave RBBP9 inh -4, SIAE primary -4, GSTO1 counter 1, PAD4 FP inh -3 and PRMT1 FP inh 4.
Screening COc1ccc2nc3cccc(OC)c3nc2c1 returned RBBP9 inh 7, SIAE primary -9, GSTO1 counter 57*, PAD4 FP inh -1, PRMT1 FP inh 8 and GSTO1 confirm 87*.
Screening O=c1c(O)c(-c2cc(O)c(O)c(O)c2)oc2cc(O)cc(O)c12 returned SIAE primary 56*, GSTO1 counter 79*, PAD4 FP inh -6, PRMT1 FP inh 54* and GSTO1 confirm 48*.
`COc1ccccc1NC(=O)CSC1=NC(=O)C(Cc2ccccc2)C(=O)N1` (centres undefined) gave SIAE primary 3, GSTO1 counter 10, PAD4 FP inh 5 and PRMT1 FP inh 3.
Screening CC1=C(C#N)C(=O)N(C2CCS(=O)(=O)C2)C(=O)/C1=C\c1ccco1 (centres undefined) returned RBBP9 inh 7, GSTO1 counter 87*, PAD4 FP inh 9 and GSTO1 confirm 73*.
O=c1cc(CCl)nc(Cc2c(Cl)cccc2Cl)[nH]1 was read as SIAE primary -3, GSTO1 counter 93*, PAD4 FP inh 0, PRMT1 FP inh -3, GSTO1 confirm 97* and GSTO1 recomb ABPP 82*.
`Cc1oc2c(c1C(=O)N1CCC(C)CC1)C(=O)c1ccccc1C2=O` gave RBBP9 inh 11, SIAE primary 3, GSTO1 counter 40*, PAD4 FP inh 9, PRMT1 FP inh 2 and GSTO1 confirm 8.
COCCn1c(SCC(=O)N2CCCCCC2)nnc1-c1ccco1 was read as SIAE primary -4, GSTO1 counter 39*, PAD4 FP inh -10, PRMT1 FP inh 6 and GSTO1 confirm 7.
